Most compounds without a hit are left out; they make up all but 1.9% or so of the library.
PP5 primary – inhibitors of human protein phosphatase 5 (PP5) | purified PP5c, OMFP substrate fluorescence | inhibition, % at 6.7 µM | actives 0.18% (n = 320,000);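 active = inhibition above the campaign's mean inhibition across all tested compounds plus 3 SD, cut at about 9.5% in these data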;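 also: 0% = DMSO only and 100% = 100 µM cantharidin control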
Target sequence (P53041 whole entry, looked up): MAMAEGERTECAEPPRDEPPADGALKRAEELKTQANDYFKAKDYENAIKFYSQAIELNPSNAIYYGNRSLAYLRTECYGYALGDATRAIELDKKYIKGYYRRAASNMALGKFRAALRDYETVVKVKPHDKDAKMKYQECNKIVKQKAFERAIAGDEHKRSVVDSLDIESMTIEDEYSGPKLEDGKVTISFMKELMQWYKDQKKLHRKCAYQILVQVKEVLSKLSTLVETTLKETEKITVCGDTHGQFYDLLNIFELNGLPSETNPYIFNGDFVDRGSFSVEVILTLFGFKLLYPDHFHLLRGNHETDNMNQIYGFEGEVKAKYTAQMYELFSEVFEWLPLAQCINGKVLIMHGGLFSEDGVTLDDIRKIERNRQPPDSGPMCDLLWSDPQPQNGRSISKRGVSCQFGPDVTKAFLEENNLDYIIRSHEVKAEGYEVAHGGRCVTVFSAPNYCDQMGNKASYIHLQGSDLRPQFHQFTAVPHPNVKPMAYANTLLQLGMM
HIF activator – HIF pathway transcriptional activation. U2OS HRE-luciferase reporter, luminescence; normalized: DMSO 0%, desferrioxamine 100%. activation, % at 7.5 µM (by protocol). actives 0.32% (n = 300,000). AID 1910;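 active = mean activation of at least 10% of the iron chelator positive control signal, with at least half of replicates also reaching 10%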
HCV NS3 hel inh – HCV NS3 helicase inhibition. AID 1800. inhibition, % at 10.9 µM. NS3 helicase DNA unwinding, Cy5 molecular beacon fluorescence. actives 0.56% (n = 290,000);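 active = inhibition above the mean of all tested compounds plus 3 SD, set per campaign, cut at about 35% in these data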;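 also: 0% = DMSO wells and 100% = thioflavine S control wells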
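Test system: hepatitis C virus NS3 helicase domain fragment enzyme. Also added: annealed dual-labelled DNA beacon duplex, ATP-started. Timing: 60 min unwinding reaction at 25 °C after ATP addition. Technique: Cy5 fluorescence. Measure: % inhibition of unwinding.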
PP1 inh – counter-screen for PP5 inhibitors: inhibitors of human PP1-alpha | P62136 | purified PP1alpha, OMFP fluorescence | inhibition, % at 6.7 µM | actives 0.9% (n = 320,000) | AID 2235;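 active = inhibition above the mean inhibition of all tested compounds plus 3 SD, computed separately for each screening campaign, cut at about 15% in these data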
DNA FID counter-1 – counter-screen for HCV NS3 helicase inhibitors: DNA intercalator displacement; DNA fluorescent intercalator displacement, fluorescence; inhibition, % at 7.9 µM; actives 0.17% (n = 290,000);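 also: 0% = vehicle and 100% = reference compound; higher means more ethidium bromide displaced from hairpin DNA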
NS3 helicase cf – HCV NS3 helicase inhibition, confirmation assay; actives 31% (n = 1,600); AID 1943; NS3 helicase DNA unwinding, Cy5 molecular beacon fluorescence; shares compounds with HCV NS3 hel inh; inhibition, % at 10.9 µM;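 active = inhibition above the mean of all tested compounds plus 3 SD, cutoff set per campaign, cut at about 36% in these data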
DNA FID counter-2 – displaces DNA intercalator in HCV helicase counter-screen. shares compounds with HCV NS3 hel inh. actives 4% (n = 1,600). DNA fluorescent intercalator displacement, fluorescence. inhibition, % at 7.9 µM. AID 1945;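 also: 0% = vehicle and 100% = reference compound; higher means more displacement of ethidium bromide from the DNA hairpin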
An asterisk follows results filed as active; / = not tested or not shown. Rule as the data show it, unless noted: active = inhibition above about 37%; inactive = the rest.

SMILES | PP5 primary | HIF activator | HCV NS3 hel inh | PP1 inh | DNA FID counter-1 | NS3 helicase cf | DNA FID counter-2
CC1CCc2c(sc(/N=C/c3ccco3)c2C(N)=O)C1 (stereo not given) | 0.1 | 2.9 | 36.6* | -3.6 | -5.8 | -3.6 | 0.8
FC(F)(F)c1ccc(C2Nc3cccc4cccc(c34)N2)cc1 | / | / | 23.2 | / | 3.4 | / | /
CC(C)=CCc1cc([C@@H]2CC(=O)c3ccc(O)c(CC=C(C)C)c3O2)ccc1O | 0.8 | -0.4 | / | -2.9 | / | / | /
CCC(C)c1ccccc1N1CC(C(=O)Nc2cccc(S(=O)(=O)N3CCOCC3)c2)CC1=O (stereo not given) | 0.8 | 0.0 | -17.1 | 1.2 | -39.3 | / | /
CCO[C@H]1OC(C(=O)NCc2ccccc2)=C[C@@H](C2CC2)[C@@H]1CCCO | 2.6 | -0.3 | 6.1 | -3.3 | -25.6 | / | /
COC(CN(C(=O)CCl)C(C(=O)NC1CCCCC1)c1ccccc1C)OC (stereo not given) | 0.0 | -0.7 | 12.4 | 0.7 | -16.1 | / | /
CCn1c(C(=O)NCCCc2ccccc2)cc2sccc21 | 0.8 | 0.3 | 3.4 | 0.9 | -28.0 | / | /
O=C(O)CC/C(=N/NC(=O)CNC(=O)c1ccc2c(c1)OCCO2)c1ccccc1 | 0.6 | -0.1 | 11.8 | -0.4 | -17.8 | / | /
Cc1c2ccccc2nc2ccccc12 | -1.8 | 0.1 | / | 0.9 | / | / | /
C/C(CC(=O)Nc1ccc(Cl)c(C(F)(F)F)c1)=N\NC(=O)c1ccccc1O | 2.9 | 2.2 | 40.6* | 3.5 | 1.4 | 3.9 | 13.5
CN1C(=O)[C@H]2[C@@H](/C=C/c3ccccc3)N3C(=O)CN(CCO)C(=O)[C@@]3(Cc3ccccc3)[C@H]2C1=O | 2.4 | -0.1 | 44.4* | -0.6 | -17.0 | -13.7 | -7.5
Cc1cc(C(=O)O)ccc1-n1c(C)ccc1C | 4.1 | -0.1 | 78.0* | 27.4* | -23.5 | 89.7* | -26.1
COc1ccc(N=C2NC(=O)/C(=C\c3ccco3)S2)cc1 | 1.4 | 0.1 | 41.2* | -0.3 | -14.6 | -4.6 | -5.8
O=C(Cn1nc(-c2ccco2)ccc1=O)Nc1ccc(Br)cc1 | -4.0 | -0.3 | 40.0* | 1.9 | -8.2 | -16.4 | -3.8
Cc1cc(NC(=O)Cc2cc(F)cc(F)c2)no1 | -1.1 | -11.3 | 1.7 | 0.0 | -1.3 | / | /
COc1cc(C(=O)NCc2nnc(SCC(=O)N3CCCc4ccccc43)o2)cc(OC)c1OC | 4.5 | 0.0 | 6.2 | 1.8 | -27.6 | / | /
CCc1ccc(N2NC(=O)/C(=C/C=C/c3ccco3)C2=O)cc1 | 4.4 | 0.0 | 49.6* | 4.5 | -14.7 | 46.1* | 31.0
C/C(=N\NC(=S)NCCc1ccccc1)c1ccc(O)cc1O | 2.4 | -0.3 | 50.4* | 1.6 | -3.3 | 11.9 | 12.4
CCCc1cc(=O)oc2c(CN3CCCC3)c(O)ccc12 | -0.3 | 0.0 | -4.7 | -0.7 | 3.0 | / | /
CCCc1cc(=O)oc2cc(C)c(CN3CCCC3)c(O)c12 | 4.2 | -0.1 | 39.9* | 1.7 | -18.2 | 41.5* | -22.4
CCCCN1Cc2c(nc3cc(-c4ccco4)[nH]n3c2=O)C1=O | -0.2 | -0.6 | 49.0* | 2.8 | -18.5 | -4.0 | 7.3
N=C1CCC(=N)c2c1c(O)c1ccccc1c2O | 2.9 | -0.5 | 43.2* | -0.9 | -7.3 | 49.7* | 0.7
CNC(=O)c1c(C)[nH]c(=S)c(C#N)c1-c1ccco1 | 1.8 | 0.6 | 18.9 | -0.3 | -8.4 | / | /
C=CCn1c(CCC(O)COCCCCC)n[nH]c1=S (stereo not given) | 4.1 | 0.3 | 5.3 | -1.1 | -22.4 | / | /
O=C1Cc2ccccc2C(=O)N1c1cccc(Cl)c1 | 3.4 | -0.2 | 36.8* | 4.3 | -21.0 | -18.6 | 19.0
SMILES | PP5 primary | HIF activator | HCV NS3 hel inh | PP1 inh | DNA FID counter-1 | NS3 helicase cf | DNA FID counter-2
CC(=O)c1ccc(NC(=O)CCCN2C(=O)COc3ccc(C)cc32)cc1 | -0.1 | -0.3 | -5.3 | -3.6 | -31.2 | / | /
Cc1cc(N)ccc1-n1c(C)ccc1C | 0.3 | -0.5 | -3.1 | 2.4 | -32.2 | / | /
CC1=C(C#N)C(=O)NC(C)(C)C1 | -0.1 | 0.2 | 8.3 | -2.0 | 3.8 | / | /
Cc1cc(C(=O)CSc2nc3ccccc3c(=O)n2C)c(C)n1Cc1ccc2c(c1)OCO2 | -1.8 | 0.4 | 40.0* | 0.3 | -0.2 | 2.0 | -18.2
COc1cccc(-c2nc(-c3ccccc3)c(-c3ccccc3)[nH]2)c1OCC(=O)O | / | 1.2 | 45.6* | / | -49.5 | 64.4* | -11.6
COc1cc(C=O)ccc1OS(=O)(=O)c1ccc(NC(C)=O)cc1 | 0.0 | -0.5 | 4.1 | -3.4 | 6.2 | / | /
Cc1cc(S(=O)(=O)NC2CC(C)(C)NC(C)(C)C2)c(Cl)cc1Cl | 0.5 | 0.0 | -9.1 | -2.4 | 14.7 | / | /
Cc1ccc2nc(-c3ccncc3)c(NC3CCCC3)n2c1 | -1.3 | 1.9 | -10.0 | 1.7 | 2.2 | / | /
N#Cc1c(-c2ccccc2)cc(-c2cccs2)nc1SCC(=O)O | -0.6 | 0.7 | 39.1* | 7.8 | -14.5 | 67.7* | -12.2
COc1ccc(OC)c(NC(=O)CSc2ccc(-c3ccco3)nn2)c1 | 2.3 | -0.1 | 44.6* | 1.3 | -36.9 | -20.4 | -12.8
O=C(COc1ccc2ccccc2c1)NNC(=O)Cc1ccccc1 | 1.0 | 0.1 | 1.0 | 0.8 | -0.3 | / | /
Cc1ccc(S(=O)(=O)Nc2ccc(Br)cc2/C=N/n2cnnc2)cc1 | 4.2 | -0.5 | 36.1* | 3.6 | -2.5 | 37.9* | -7.8
COc1ccccc1-c1nc(C#N)c(N2CCN(C(=O)c3ccco3)CC2)o1 | -0.5 | 0.2 | 2.6 | -5.4 | -35.7 | / | /
CCOC(=O)/C=C(C)\C=C\c1c[nH]c2ccccc12 | 0.8 | 0.6 | 45.4* | -1.9 | -16.5 | 2.4 | 10.0
Cc1ccc(S(=O)(=O)N/N=C/c2cccc([N+](=O)[O-])c2)cc1 | 3.4 | -0.2 | -11.4 | 1.5 | 6.7 | / | /
CCCSc1nc(C)c(-c2csc(C(C#N)=C3CCCC3)n2)cc1C#N | -2.0 | 0.5 | 51.5* | 10.3 | -7.3 | 30.3 | 30.9
O=C1CN(C(=O)N[C@@H](Cc2ccccc2)C(=O)N[C@@H](Cc2ccccc2)C(=O)O)c2ccccc2N1 | -3.3 | 0.0 | 36.5* | 0.8 | -39.4 | -23.3 | -31.3
Cc1ccc2nc(Cl)c(C3CC(c4cccs4)=NN3S(C)(=O)=O)cc2c1 (stereo not given) | 2.1 | 0.0 | 5.7 | 0.5 | -8.0 | / | /
CCSc1nnc(NC(=O)CCC2CCCCC2)s1 | 0.5 | 0.3 | / | -2.8 | / | / | /
Fc1ccc(C2Nc3cccc4cccc(c34)N2)cc1 | 0.3 | -1.5 | 44.6* | -0.6 | -4.5 | -29.9 | 17.3
Cc1ccc(-c2nnc(-c3ccccc3)o2)cc1 | -1.6 | -0.5 | 2.5 | -3.6 | -5.7 | / | /
